Bioassay records from PubChem BioAssay.
IDH1 R132H inh = IDH1 R132H (human) inhibition. AID 624101. 70,000 compounds, 0.18% hits. O75874. IDH1 R132H reductase, diaphorase/resazurin fluorescence, 60 min. inhibition, % at 10 µM; in the data active = inhibition above about 34%; inconclusive = no clear call, values can overlap the other calls; inactive = below about 11%
Target sequence (O75874 whole entry R132H): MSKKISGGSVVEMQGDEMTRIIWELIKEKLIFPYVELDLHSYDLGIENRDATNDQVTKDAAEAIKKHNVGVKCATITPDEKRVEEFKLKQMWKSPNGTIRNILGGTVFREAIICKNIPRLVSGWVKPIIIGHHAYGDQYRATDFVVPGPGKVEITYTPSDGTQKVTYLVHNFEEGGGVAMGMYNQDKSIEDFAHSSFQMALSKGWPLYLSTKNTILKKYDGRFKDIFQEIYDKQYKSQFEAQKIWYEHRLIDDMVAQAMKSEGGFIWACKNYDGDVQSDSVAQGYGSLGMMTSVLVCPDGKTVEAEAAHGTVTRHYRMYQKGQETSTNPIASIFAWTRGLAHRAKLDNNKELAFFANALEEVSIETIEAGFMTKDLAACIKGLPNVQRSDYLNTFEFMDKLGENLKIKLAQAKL
KDM4C inh = KDM4C (human) demethylase inhibition. Q9H3R0. GST-KDM4C 2-372, H3K9me3 peptide, LANCE TR-FRET. inhibition, % at 12.5 µM. 96,000 compounds, 0.15% hits;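 active = mean replicate inhibition above about 25%, with at least 55% of replicates also reaching it, limit read from the data, passing the limit was not always enough; inconclusive = only one of those two conditions met; inactive = neither condition met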
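Material: GST-tagged GASC-1 (JMJD2C) catalytic fragment, aa 2-372 / Quantity: enzyme final amount 10 nM / Medium: HEPES buffer, pH 7.5, plus ascorbate / Doses: one test concentration per compound / Incubation: 30 min reaction, 60 min detection, RT / Measured by: LANCE TR-FRET / Read-out: inhibition from TR-FRET ratio decrease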
T cruzi growth-1 = T. cruzi proliferation inhibition; T. cruzi beta-gal in NIH3T3, GalScreen luminescence, 90 h; inhibition, % at 8.34 µM; 77,000 compounds, 5.9% hits;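 active = mean inhibition above about 93%, with at least 55% of replicates each passing it, limit read from the data, passing the limit was not always enough; inconclusive = only one of those two conditions holds; inactive = neither condition holds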
T cruzi growth-2 = Trypanosoma cruzi proliferation inhibition | 5,600 compounds, 72% hits | inhibition, % at 8.35 µM | shares compounds with T cruzi growth-1 | T. cruzi beta-gal in NIH3T3, GalScreen luminescence, 90 h;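 active = mean replicate inhibition above about 95% and at least 55% of replicates individually reaching it, limit read from the data; inconclusive = only one of the two criteria is met; inactive = neither criterion is met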
T cruzi growth-3 = blocks T. cruzi growth in NIH3T3 host cells | T. cruzi beta-gal in NIH3T3, GalScreen luminescence, 90 h | shares compounds with T cruzi growth-1 | 5,600 compounds, 21% hits | inhibition, % at 2.09 µM;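 active = mean inhibition above about 95%, with at least 55% of replicates also reaching it, limit read from the data; inconclusive = meets just one of the two conditions; inactive = meets neither condition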
3T3 cytotox = NIH/3T3 (mouse) viability loss; NIH/3T3 viability, CellTiter-Glo ATP luminescence, 90 h; cytotoxicity (signal decrease), % at 8.35 µM; AID 651742; shares compounds with T cruzi growth-1; 5,600 compounds, 14% hits;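 active = mean signal decrease across replicates above about 35% based on untreated-well scatter, with enough replicates individually passing, limit read from the data; inconclusive = no rule stated though some were filed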
NIH3T3 tox 2 = kills mouse NIH/3T3 fibroblasts; shares compounds with T cruzi growth-1; NIH/3T3 viability, CellTiter-Glo ATP luminescence, 90 h; inhibition, % at 24.9 µM; 5,600 compounds, 56% hits; AID 651744;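 active = mean loss of cell viability signal at or above a set limit, and enough replicates individually reaching it; inconclusive = meets only the mean limit or only the replicate share; inactive = meets neither condition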
Numbers stand for hits; 0 = inactive; ? = inconclusive; - = no result shown. The full list was thinned out, with hits kept by preference.

SMILES	IDH1 R132H inh	KDM4C inh	T cruzi growth-1	T cruzi growth-2	T cruzi growth-3	3T3 cytotox	NIH3T3 tox 2
C[C@H]1CN([C@@H](C)CO)C(=O)Cc2cc(NC(=O)Cc3ccccc3)ccc2O[C@@H]1CN(C)Cc1ccc(-c2ccccc2)cc1	0	0	107	113	0	0	73
COC(=O)C[C@@H]1CC[C@@H]2[C@@H](COc3ccc(NC(=O)Cc4cccs4)cc3C(=O)N2C)O1	-	0	0	-	-	-	-
C[C@@H]1CCCCO[C@H](CN(C)C(=O)Nc2ccc(C(F)(F)F)cc2)[C@@H](C)CN([C@H](C)CO)C(=O)c2cc(NC(=O)NC3CCCCC3)ccc2O1	-	0	113.2	107.7	0	0	0
CO[C@H]1CN(C)C(=O)c2ccc(NC(=O)NC(C)C)cc2OC[C@@H](C)N(Cc2ccccn2)C[C@@H]1C	0	0	100.5	0	0	0	0
N#C[C@@H]1[C@@H](c2ccc(C#CC3CCCCC3)cc2)[C@H](CO)N1S(=O)(=O)c1ccccc1	-	0	0	-	-	-	-
O=C([C@@H]1[C@@H](CO)[C@@H]2Cn3c(cccc3=O)[C@H]1N2Cc1ccccc1)N1CCCCC1	-	0	0	-	-	-	-
C[C@@H]1CCCCO[C@H](CN(C)C(=O)Nc2ccc(C(F)(F)F)cc2)[C@H](C)CN([C@@H](C)CO)C(=O)c2cc(NS(=O)(=O)c3cccs3)ccc2O1	0	0	0	-	-	-	-
C[C@H]1CN([C@@H](C)CO)S(=O)(=O)c2ccc(-c3ccncc3)cc2O[C@@H]1CN(C)Cc1ccccc1	0	0	0	-	-	-	-
O=C(CC1CC1)N1[C@@H](CO)[C@H](c2ccccc2)C12CN(S(=O)(=O)c1ccccc1)C2	-	0	-	-	-	-	-
C[C@H]1CN([C@@H](C)CO)S(=O)(=O)c2ccc(C#Cc3ccc(F)cc3)cc2O[C@H]1CN(C)C(=O)c1ccccn1	-	0	?	108	0	0	0
Cc1cccc(NC(c2ccccc2C)c2ccc3ccc(C)nc3c2O)n1 (configuration not stated)	0	-	-	-	-	-	-
C[C@@H]1CCCCO[C@H](CN(C)S(=O)(=O)c2ccc(Cl)cc2)[C@H](C)CN([C@H](C)CO)C(=O)c2cc(NC(=O)Cc3ccccc3)ccc2O1	0	0	117	110	105	0	0
COc1ccc(NC(=O)N(C)C[C@@H]2OCc3ccccc3-c3c(n(C)c4ccccc34)C(=O)N([C@@H](C)CO)C[C@@H]2C)cc1	0	0	0	-	-	-	-
COc1ccccc1C#Cc1ccc([C@@H]2[C@H]3CN(C(=O)C4CCC4)CCCCN3[C@H]2CO)cc1	-	0	97	102	0	56	105
N#C[C@H]1[C@@H](c2ccccc2)[C@H](CO)N1C(=O)c1cc(Cl)cc(Cl)c1	-	0	?	?	0	0	0
C[C@H](CO)N1C[C@H](C)[C@@H](CN(C)C(=O)NC2CCCCC2)OCCCC[C@H](C)Oc2ccc(NC(=O)Nc3ccc(C(F)(F)F)cc3)cc2C1=O	-	0	0	-	-	-	-
C[C@H](CO)N1C[C@H](C)[C@H](CN(C)C(=O)NC2CCCCC2)OCc2cnnn2CCCC1=O	-	0	0	-	-	-	-
COCC(=O)Nc1ccc2c(c1)[C@H]1C[C@@H](CC(=O)NCC(F)(F)F)O[C@@H](CO)[C@H]1O2	0	0	-	-	-	-	-
C[C@H](CO)N1C[C@H](C)[C@H](CN(C)C)Oc2cc(C#Cc3ccc(F)cc3)ccc2S1(=O)=O	0	0	0	-	-	-	-
CC(C)C#Cc1ccc2c(c1)O[C@H](CN(C)C(=O)C1CCC1)[C@@H](C)CN([C@@H](C)CO)S2(=O)=O	-	0	103	111	0	0	51
Cc1ccc(-c2ccc3c(c2)O[C@H](CN(C)C(=O)C2CCC2)[C@@H](C)CN([C@@H](C)CO)S3(=O)=O)cc1	-	0	0	-	-	-	-
